Experimental data taken from publication PMC10258837 (Journal of the American Chemical Society, 2021).

Assays:
Mur21 [1] = experiment: amino acid-dependent ATP-PPi exchange, Mur21; type: biochemical, Streptomyces sp. NRRL 30471; details: amino acid-dependent ATP-PPi exchange assay; MBP fusion
VioC = VioC hydroxylation; type: biochemical, Streptomyces sp. strain ATCC11861; details: free L-Arg; experimental control
Mur16 = details: cited from earlier work
SlAnpD(AT) = experiment: amino acid-dependent ATP-PPi exchange, SlAnpD; type: biochemical, Streptomyces lavendulae subsp. lavendulae strain NRRL B-2775; details: amino acid-dependent ATP-PPi exchange assay; truncated, lacking the C domain
Mur15 [2] = target: T1, Mur15 (Streptomyces sp. NRRL 30471, UniProt F2WUC7); experiment: Mur15 substrate scope; type: biochemical; details: for Mur15-catalyzed hydroxylation of free amino acid: LC-MS with authentic hydroxylated standards; for Mur15-catalyzed hydroxylation (substrate conversion): Fe2+, αKG and O2, LC-MS
Summary of the method: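 Mur15 incubated with Fe2+, αKG and O2 plus either a muraymycin substrate purified from Streptomyces sp. NRRL 30475 or a synthetic deaminoribose analogue. Reactions analysed by HPLC against a control without enzyme. Product identity checked by co-injection with authentic hydroxylated standard.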

AnpI = AnpI substrate test; type: biochemical, Streptomyces lavendulae subsp. lavendulae strain NRRL B-2775; details: free (not T domain-bound) substrate
AnpF orthologs = experiment: amino acid-dependent ATP-PPi exchange, AnpF orthologs; type: biochemical; details: amino acid-dependent ATP-PPi exchange assay
AnpE orthologs [3] = experiment: amino acid-dependent ATP-PPi exchange, AnpE orthologs; type: biochemical; details: amino acid-dependent ATP-PPi exchange assay
Mur27 = experiment: amino acid-dependent ATP-PPi exchange, Mur27; type: biochemical, Streptomyces sp. NRRL 30471; details: amino acid-dependent ATP-PPi exchange assay; MBP fusion
SadA = details: cited from earlier work
any NRPS = details: [14C]NaHCO3; Figure S10
Mur15 [4] = target: T1, Mur15; experiment: Mur15 single-substrate kinetic analysis and turnover; type: biochemical; details: for Km / kcat: single-substrate kinetic analysis with saturating αKG, Michaelis-Menten
Summary of the method: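 Mur15 reaction with Fe2+, αKG and O2 as cofactor and cosubstrates. The native muraymycin substrate, purified from Streptomyces sp. NRRL 30475, is varied for single-substrate kinetics.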

E. coli = experiment: anti-E. coli activity; type: cell-based; details: 8 compared with 3; E. coli strain not stated; Table S3
M. smegmatis = experiment: anti-M. smegmatis activity; type: cell-based; details: 8 compared with 3; Table S3
holo-SlAnpD(AT) = experiment: covalent modification by phosphor imaging, holo-SlAnpD; type: biochemical, Streptomyces lavendulae subsp. lavendulae strain NRRL B-2775; details: 14C-labelled amino acid; phosphor imaging of gels
Mur12 = experiment: T domain loading by SDS-PAGE with phosphor imaging, Mur12; type: biochemical, Streptomyces sp. NRRL 30471; details: 14C-labelled amino acid, CoA and Sfp
Mur21 [5] = experiment: T domain loading by SDS-PAGE with phosphor imaging, Mur21; type: biochemical, Streptomyces sp. NRRL 30471; details: 14C-labelled amino acid, MBP fusion
AnpE orthologs [6] = experiment: covalent modification by phosphor imaging, AnpE orthologs; type: biochemical; details: 14C-labelled amino acid
AnpF = experiment: covalent modification by phosphor imaging, AnpF; type: biochemical; details: 14C-labelled amino acid
Mur14 = experiment: T domain loading by SDS-PAGE with phosphor imaging, Mur14; type: biochemical, Streptomyces sp. NRRL 30471; details: 14C-labelled amino acid; Mur27 with Mur14

CC(C)[C@H](O)[C@H](N)C(=O)O [(2S,3S)-2, (2S,3S)-β-OH-Leu]
A domain activation of amino acid by Mur21 (Mur21 [1]): inactive

N=C(N)NCCC[C@H](N)C(=O)O [L-Arg]
hydroxylation by VioC (VioC): shown to hydroxylate free L-Arg | hydroxylation by Mur16 (Mur16): did not hydroxylate L-Arg | A domain specificity of SlAnpD(AT) (SlAnpD(AT)): high specificity | Mur15-catalyzed hydroxylation of free amino acid (Mur15 [2]): no peaks corresponding to a hydroxylated product were detected | conversion by AnpI (AnpI): 1 was not detected

N[C@@H](CS)C(=O)O [L-Cys]
A domain activation by AnpF orthologs (AnpF orthologs): slight preference

N[C@@H](Cc1c[nH]cn1)C(=O)O [L-His]
A domain activation by AnpF orthologs (AnpF orthologs): slight preference

CC[C@H](C)[C@H](N)C(=O)O [L-Ile]
A domain activation by AnpF orthologs (AnpF orthologs): slight preference | A domain activation by AnpE orthologs (AnpE orthologs [3]): very low activity

CC(C)C[C@H](N)C(=O)O [L-Leu]
A domain activation by AnpF orthologs (AnpF orthologs): slight preference | A domain activation by AnpE orthologs (AnpE orthologs [3]): highest activity | A domain activation of amino acid by Mur21 (Mur21 [1]): preferential activity | Mur15-catalyzed hydroxylation of free amino acid (Mur15 [2]): no peaks corresponding to a hydroxylated product were detected

CSCC[C@H](N)C(=O)O [L-Met]
A domain activation by AnpF orthologs (AnpF orthologs): slight preference | A domain activation by AnpE orthologs (AnpE orthologs [3]): highest activity

N[C@@H](Cc1ccccc1)C(=O)O [L-Phe]
A domain activation by AnpF orthologs (AnpF orthologs): slight preference

N[C@@H](Cc1c[nH]c2ccccc12)C(=O)O [L-Trp]
A domain activation by AnpF orthologs (AnpF orthologs): no activity

CC(C)[C@H](N)C(=O)O [L-Val]
A domain activation by AnpF orthologs (AnpF orthologs): slight preference | A domain activation by AnpE orthologs (AnpE orthologs [3]): very low activity | A domain activation of amino acid by Mur27 (Mur27): relatively low activity yet with modest specificity

CC(=O)N[C@@H](CC(C)C)C(=O)O [N-acetyl-L-Leu]
conversion by SadA to hydroxylated product (SadA): hydroxylated product with (2S,3R)-stereochemical configuration

CC(C)C[C@H](NC(=O)CCC(=O)O)C(=O)O [N-succinyl-L-Leu]
conversion by SadA to hydroxylated product (SadA): hydroxylated product with (2S,3R)-stereochemical configuration

O=[14C]([O-])O.[Na+] [[^14C]NaHCO3]
radiolabelling of NRPS (any NRPS): inability to radiolabel any NRPS

CO[C@H]1[C@H](O[C@H]([C@H]2O[C@@H](n3ccc(=O)[nH]c3=O)[C@H](O)[C@@H]2O)[C@H](NCCCNC(=O)[C@H](CC(C)C)NC(=O)[C@@H](NC(=O)N[C@H](C(=O)O)C(C)C)[C@@H]2CCN=C(N)N2)C(=O)O)O[C@H](CN)[C@H]1O [compound 3, muraymycin D1]
Km (Mur15 [4]): 600 ± 100 µM | kcat (Mur15 [4]): 0.167 ± 0.017 s⁻¹ | total turnover number (TTN) (Mur15 [4]; with native substrate (3) or unnatural substrate (muraymycin B), estimated): ≥ 800 | Mur15-catalyzed hydroxylation (substrate conversion) (Mur15 [2]): a new peak with a mass corresponding to mono-hydroxylated 3

CC(C)C[C@H](NC(=O)[C@@H](NC(=O)N[C@H](C(=O)O)C(C)C)[C@@H]1CCN=C(N)N1)C(=O)NCCCN[C@H](C(=O)O)[C@H](O[C@@H]1O[C@H](CN)[C@@H](O)[C@H]1O)[C@H]1O[C@@H](n2ccc(=O)[nH]c2=O)[C@H](O)[C@@H]1O [compound 4, muraymycin D2]
Mur15-catalyzed hydroxylation (substrate conversion) (Mur15 [2]): mono-hydroxylated

CO[C@H]1[C@H](O[C@H]([C@H]2O[C@@H](n3ccc(=O)[nH]c3=O)[C@H](O)[C@@H]2O)[C@H](NCCCNC(=O)[C@@H](NC(=O)[C@@H](NC(=O)N[C@H](C(=O)O)C(C)C)[C@@H]2CCN=C(N)N2)[C@@H](O)C(C)C)C(=O)O)O[C@H](CN)[C@H]1O [compound 8, muraymycin C1]
effect of conversion of 3 to 8 on E. coli activity (E. coli): minimal effect | effect of conversion of 3 to 8 on anti-M. smegmatis activity (M. smegmatis): minimal effect | Mur15-catalyzed hydroxylation (substrate conversion) (Mur15 [2]): remained unchanged

N=C(N)NCCC[C@H](NC(=O)NC(Cc1ccccc1)C(=O)O)C(=O)O (stereo partly drawn) [compound 11, L-Phe-(C=O)-L-Arg]
conversion by AnpI (AnpI): No product was observed

CO[C@H]1[C@H](O[C@H]([C@H]2O[C@@H](n3ccc(=O)[nH]c3=O)[C@H](O)[C@@H]2O)[C@H](NCCCNC(=O)[C@@H](NC(=O)[C@@H](NC(=O)N[C@H](C(=O)O)C(C)C)[C@@H]2CCN=C(N)N2)[C@@H](OC(=O)CCCCCCCCCCCCN(O)C(=N)N)C(C)C)C(=O)O)O[C@H](CN)[C@H]1O [muraymycin A1]
Mur15-catalyzed hydroxylation (substrate conversion) (Mur15 [2]): mass consistent with a mono-hydroxylated product

CO[C@H]1[C@H](O[C@H]([C@H]2O[C@@H](n3ccc(=O)[nH]c3=O)[C@H](O)[C@@H]2O)[C@H](NCCCNC(=O)[C@@H](NC(=O)[C@@H](NC(=O)N[C@H](C(=O)O)C(C)C)[C@@H]2CCN=C(N)N2)[C@@H](OC(=O)CCCCCCC(C)C)C(C)C)C(=O)O)O[C@H](CN)[C@H]1O [muraymycin B2]
Km (Mur15 [4]): 930 µM | kcat (Mur15 [4]): 0.108 ± 0.0083 s⁻¹ | drop in catalytic efficiency when compared with 3 (Mur15 [4]; with respect to muraymycin B2, saturating αKG): ~ 2 -fold | Mur15-catalyzed hydroxylation (substrate conversion) (Mur15 [2]): mass consistent with a mono-hydroxylated product

CO[C@H]1[C@H](O[C@H]([C@H]2O[C@@H](n3ccc(=O)[nH]c3=O)[C@H](O)[C@@H]2O)[C@H](NCCCNC(=O)[C@@H](NC(=O)[C@@H](NC(=O)N[C@H](C(=O)O)C(C)C)[C@@H]2CCN=C(N)N2)[C@@H](OC(=O)CCCCC(C)C)C(C)C)C(=O)O)O[C@H](CN)[C@H]1O [muraymycin B6]
Mur15-catalyzed hydroxylation (substrate conversion) (Mur15 [2]): mass consistent with a mono-hydroxylated product

L-[^14C]Arg
covalent modification of holo-SlAnpD(AT) (holo-SlAnpD(AT)): covalently modified | loading of Mur12 T domain (Mur12): A faint band corresponding to the molecular weight of Mur12 was detected

L-[^14C]Leu
self-loading of Mur21 (Mur21 [5]): not observed

L-[^14C]Phe
covalent modification of AnpE orthologs (AnpE orthologs [6]): covalent modification of the AnpE orthologs was detected

L-[^14C]Val
covalent modification of AnpF (AnpF): Covalent modification of AnpF was observed | loading of Mur14 (Mur14): not observed

α-MAPI [compound 9]
conversion by AnpI (AnpI): Neither, however, were converted to a product
